pIC50: −log10 of the molar value.
Experiments:
[1] = target: T1, human cytochrome P450 1A2 (Homo sapiens, UniProt P05177); assay: Inhibition of human cytochrome P450 1A2; format: in vitro ADME
T1 sequence (P05177 1-516): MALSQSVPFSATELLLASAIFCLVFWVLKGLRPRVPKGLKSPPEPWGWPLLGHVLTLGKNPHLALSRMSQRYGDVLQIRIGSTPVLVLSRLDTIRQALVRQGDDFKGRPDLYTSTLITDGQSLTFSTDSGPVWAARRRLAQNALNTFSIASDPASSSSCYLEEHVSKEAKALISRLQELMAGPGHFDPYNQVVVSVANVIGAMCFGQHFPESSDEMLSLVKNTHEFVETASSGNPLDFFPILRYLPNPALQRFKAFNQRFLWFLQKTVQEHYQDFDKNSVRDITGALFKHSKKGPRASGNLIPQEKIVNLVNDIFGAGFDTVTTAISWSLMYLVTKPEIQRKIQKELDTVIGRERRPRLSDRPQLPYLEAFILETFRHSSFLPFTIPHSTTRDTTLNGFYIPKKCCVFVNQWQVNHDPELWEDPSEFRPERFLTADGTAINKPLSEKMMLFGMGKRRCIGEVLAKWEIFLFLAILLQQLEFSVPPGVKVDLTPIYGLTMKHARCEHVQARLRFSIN
Method in brief: (§1)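 Human CYP450 isoform inhibition (1A2, 2C9, 2C19, 2D6, 3A4) measured as IC50 or as percent inhibition at 10 μm test compound. For 3A4, two probe substrates were used separately: 7-benzyloxy-trifluoromethylcoumarin (BFC) and […] (BQ). Each value is the mean of two measurements.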

human 11β-HSD1 = human 11β-HSD1 (Homo sapiens, UniProt P28845); assay: 11β-HSD1 inhibition cellular assay; format: cell-based; conditions: IC50, human 11β-HSD1, HEK293 cell line transfected with human HSD11B1 gene; mean of three measurements, variance less than 20 %
Chain of human 11β-HSD1 (P28845 whole entry): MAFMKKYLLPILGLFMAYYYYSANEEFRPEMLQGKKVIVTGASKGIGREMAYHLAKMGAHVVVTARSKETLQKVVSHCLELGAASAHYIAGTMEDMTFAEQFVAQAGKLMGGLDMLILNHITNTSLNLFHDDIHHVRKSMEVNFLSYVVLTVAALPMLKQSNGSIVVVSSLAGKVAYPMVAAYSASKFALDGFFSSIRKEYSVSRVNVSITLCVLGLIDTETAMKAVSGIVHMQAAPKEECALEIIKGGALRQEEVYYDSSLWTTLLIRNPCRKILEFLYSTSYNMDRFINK

[2] = target: human cytochrome P450 2C19 (Homo sapiens, UniProt P33261); assay: Inhibition of human cytochrome P450 2C19; format: in vitro ADME
Chain of human cytochrome P450 2C19 (P33261 whole entry): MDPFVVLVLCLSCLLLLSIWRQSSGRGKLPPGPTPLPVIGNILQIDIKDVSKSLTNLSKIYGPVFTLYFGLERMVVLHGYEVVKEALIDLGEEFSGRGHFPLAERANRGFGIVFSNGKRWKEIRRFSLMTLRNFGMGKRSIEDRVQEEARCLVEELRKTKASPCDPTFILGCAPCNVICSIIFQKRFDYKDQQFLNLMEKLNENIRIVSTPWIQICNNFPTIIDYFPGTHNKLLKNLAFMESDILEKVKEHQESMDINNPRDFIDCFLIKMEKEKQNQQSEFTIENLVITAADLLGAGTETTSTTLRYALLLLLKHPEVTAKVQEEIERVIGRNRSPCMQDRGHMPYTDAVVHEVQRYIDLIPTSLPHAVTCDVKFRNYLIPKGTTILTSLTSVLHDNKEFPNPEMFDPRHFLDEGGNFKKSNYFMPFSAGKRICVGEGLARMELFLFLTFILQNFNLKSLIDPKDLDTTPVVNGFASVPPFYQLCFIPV
Method in brief: as §1

[3] = target: human cytochrome P450 3A4 (Homo sapiens, UniProt P08684); assay: Inhibition of human cytochrome P450 3A4; format: in vitro ADME; conditions: IC50 CYP450 3A4-BQ, substrate BQ; mean of two measurements
Chain of human cytochrome P450 3A4 (P08684 whole entry): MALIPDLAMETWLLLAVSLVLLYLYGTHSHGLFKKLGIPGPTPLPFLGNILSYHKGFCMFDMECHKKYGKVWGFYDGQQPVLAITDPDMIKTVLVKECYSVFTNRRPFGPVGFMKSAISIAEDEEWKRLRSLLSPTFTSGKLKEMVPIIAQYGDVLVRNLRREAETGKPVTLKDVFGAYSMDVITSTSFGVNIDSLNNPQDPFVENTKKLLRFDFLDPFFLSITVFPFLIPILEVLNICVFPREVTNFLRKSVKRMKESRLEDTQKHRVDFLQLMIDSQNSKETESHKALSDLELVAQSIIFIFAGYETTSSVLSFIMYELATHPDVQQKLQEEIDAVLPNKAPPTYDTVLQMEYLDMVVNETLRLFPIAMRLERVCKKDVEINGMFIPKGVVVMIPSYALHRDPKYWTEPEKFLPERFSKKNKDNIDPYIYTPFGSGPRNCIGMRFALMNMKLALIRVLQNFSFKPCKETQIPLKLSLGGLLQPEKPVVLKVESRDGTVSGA
Method in brief: as §1

[4] = Membrane permeability in the Caco-2 cell model; format: in vitro ADME; conditions: human
Method in brief: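 Caco-2 monolayer permeability. Test compound was applied at 20 μm, and the apparent permeability coefficient (Papp) was determined in the apical-to-basolateral direction.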

mouse 11β-HSD1 = mouse 11β-HSD1 (Mus musculus, UniProt P50172); assay: Inhibition of mouse 11β-HSD1; format: cell-based
Chain of mouse 11β-HSD1 (P50172 whole entry): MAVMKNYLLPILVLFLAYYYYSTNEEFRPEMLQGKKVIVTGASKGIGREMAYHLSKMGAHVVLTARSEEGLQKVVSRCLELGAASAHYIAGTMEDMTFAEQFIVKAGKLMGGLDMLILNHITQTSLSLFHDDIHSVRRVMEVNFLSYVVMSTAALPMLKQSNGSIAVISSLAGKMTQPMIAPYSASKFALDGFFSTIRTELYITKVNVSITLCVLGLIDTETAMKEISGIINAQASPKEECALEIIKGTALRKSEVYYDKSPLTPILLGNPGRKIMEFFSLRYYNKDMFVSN

17β-HSD1 = target: T2, 17β-HSD1 (Homo sapiens, UniProt P14061); assay: Selectivity: inhibition of 17β-HSD1; conditions: at a concentration of 10 μM (data not shown)
T2 sequence (P14061 1-328): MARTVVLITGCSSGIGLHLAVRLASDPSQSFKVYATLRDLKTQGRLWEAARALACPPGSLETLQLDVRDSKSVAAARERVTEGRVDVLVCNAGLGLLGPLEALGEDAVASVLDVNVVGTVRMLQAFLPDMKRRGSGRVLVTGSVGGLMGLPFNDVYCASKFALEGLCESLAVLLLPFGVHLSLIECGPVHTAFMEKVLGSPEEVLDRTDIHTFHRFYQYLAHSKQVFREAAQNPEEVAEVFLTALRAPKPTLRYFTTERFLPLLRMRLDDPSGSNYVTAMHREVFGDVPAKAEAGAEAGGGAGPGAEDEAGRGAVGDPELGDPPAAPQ

[5] = Metabolic stability in human liver microsomes; format: in vitro ADME; conditions: 37 °C, NADPH, 40 min incubation, mean of two experiments
Method in brief: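 Parent compound was incubated with human liver microsomes plus NADPH cofactor at 37 °C for 40 min. Loss of parent was followed by HPLC, and half-life and intrinsic clearance were calculated from the depletion. Values are the mean of two experiments.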

human 11β-HSD2 = target: T3, human 11β-HSD2 (Homo sapiens, UniProt P80365); assay: Selectivity: inhibition of human 11β-HSD2; format: cell-based; conditions: at a concentration of 10 μM (data not shown)
T3 sequence (P80365 1-405): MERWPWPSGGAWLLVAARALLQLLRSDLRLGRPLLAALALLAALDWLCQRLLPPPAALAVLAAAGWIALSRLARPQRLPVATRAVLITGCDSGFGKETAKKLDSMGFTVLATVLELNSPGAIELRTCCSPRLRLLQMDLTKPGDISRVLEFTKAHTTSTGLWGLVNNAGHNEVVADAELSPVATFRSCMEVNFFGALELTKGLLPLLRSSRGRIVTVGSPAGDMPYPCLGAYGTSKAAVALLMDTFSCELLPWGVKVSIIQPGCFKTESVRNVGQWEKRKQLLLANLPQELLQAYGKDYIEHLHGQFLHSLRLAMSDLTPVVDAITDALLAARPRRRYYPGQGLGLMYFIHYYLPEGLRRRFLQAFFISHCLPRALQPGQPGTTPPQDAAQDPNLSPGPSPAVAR

[6] = target: human cytochrome P450 2C9 (Homo sapiens, UniProt P11712); assay: Inhibition of human cytochrome P450 2C9; format: in vitro ADME
Chain of human cytochrome P450 2C9 (P11712 whole entry): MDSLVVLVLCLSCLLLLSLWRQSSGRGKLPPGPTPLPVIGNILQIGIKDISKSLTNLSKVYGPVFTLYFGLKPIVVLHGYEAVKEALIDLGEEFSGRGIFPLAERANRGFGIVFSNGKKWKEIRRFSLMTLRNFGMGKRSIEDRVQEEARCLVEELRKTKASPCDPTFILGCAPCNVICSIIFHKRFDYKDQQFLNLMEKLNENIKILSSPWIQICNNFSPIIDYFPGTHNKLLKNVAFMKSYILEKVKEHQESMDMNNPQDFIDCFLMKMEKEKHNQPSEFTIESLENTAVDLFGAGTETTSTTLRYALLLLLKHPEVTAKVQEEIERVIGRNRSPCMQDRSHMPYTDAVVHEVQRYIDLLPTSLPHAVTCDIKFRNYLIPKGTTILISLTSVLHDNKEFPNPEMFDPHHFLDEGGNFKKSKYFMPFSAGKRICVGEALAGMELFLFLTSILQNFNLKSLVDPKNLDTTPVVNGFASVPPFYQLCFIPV
Method in brief: as §1

[7] = target: human cytochrome P450 2D6 (Homo sapiens, UniProt P10635); assay: Inhibition of human cytochrome P450 2D6; format: in vitro ADME
Chain of human cytochrome P450 2D6 (P10635 whole entry): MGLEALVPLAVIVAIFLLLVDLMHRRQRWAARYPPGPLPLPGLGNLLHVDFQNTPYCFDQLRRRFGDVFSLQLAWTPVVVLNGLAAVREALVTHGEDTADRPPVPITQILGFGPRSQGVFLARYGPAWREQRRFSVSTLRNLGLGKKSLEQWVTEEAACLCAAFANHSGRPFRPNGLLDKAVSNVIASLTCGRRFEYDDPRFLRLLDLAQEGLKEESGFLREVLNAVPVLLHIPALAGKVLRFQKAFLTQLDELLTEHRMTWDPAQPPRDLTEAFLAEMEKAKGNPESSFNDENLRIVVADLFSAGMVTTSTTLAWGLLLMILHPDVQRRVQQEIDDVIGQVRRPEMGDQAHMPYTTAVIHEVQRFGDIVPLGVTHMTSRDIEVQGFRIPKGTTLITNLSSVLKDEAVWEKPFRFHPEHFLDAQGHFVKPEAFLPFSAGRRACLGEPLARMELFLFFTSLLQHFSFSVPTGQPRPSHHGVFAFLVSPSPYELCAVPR
Method in brief: as §1

| pIC50 [1] | pIC50 (human 11β-HSD1) | pIC50 [2] | melting point | pIC50 [3] | Papp A→B at 20 μM [4] | pIC50 (mouse 11β-HSD1) | inhibition against 17β-HSD1 (17β-HSD1) | CLint [5] | inhibition against human 11β-HSD2 (human 11β-HSD2) | pIC50 [6] | pIC50 [7] | Structure (SMILES) |
| --- | --- | --- | --- | --- | --- | --- | --- | --- | --- | --- | --- | --- |
| 4.48 | > 7.30 | 4.52 | 95 to 98 °C | 4.92 | 22 ×10⁻⁶ cm/s | 7.70 | – | – | – | – | – | O=C(C[S+]([O-])Cc1cccs1)C12CC3CC(CC(C3)C1)C2 (stereo not shown) [Compound 14, 1-(Adamantan-1-yl)-2-(thiophen-2-ylmethanesulfinyl)ethanone] |
| 4.68 | – | 5.44 | – | 4.21 | – | – | inactive | 8.7 µL/min/mg | inactive | – | – | Cn1cnnc1SCC(=O)C12CC3CC(CC(C3)C1)C2 [Compound 28, 1-(Adamantan-1-yl)-2-(4-methyl-4H-[1,2,4]triazol-3-ylsulfanyl)-ethanone] |
| < 4.00 | – | 4.77 | 111 to 113 °C | 4.52 | – | – | – | – | – | 4.96 | < 4.00 | Cc1nnc(S(=O)(=O)CC(=O)C23CC4CC(CC(C4)C2)C3)s1 [Compound 37, 1-(Adamantan-1-yl)-2-(5-methyl-[1,3,4]thiadiazole-2-sulfonyl)ethanone] |

Source: publication PMC3170876 (Chemmedchem, 2011)
